This note sets out measurements from ChEMBL document CHEMBL4811322, “Impact of α-modifications on the activity of triazole bisphosphonates as geranylgeranyl diphosphate synthase inhibitors” (Bioorg Med Chem, 2021).

Test [1] addresses T1, Geranylgeranyl pyrophosphate synthase (Homo sapiens, UniProt O95749).
T1 sequence (O95749 whole entry): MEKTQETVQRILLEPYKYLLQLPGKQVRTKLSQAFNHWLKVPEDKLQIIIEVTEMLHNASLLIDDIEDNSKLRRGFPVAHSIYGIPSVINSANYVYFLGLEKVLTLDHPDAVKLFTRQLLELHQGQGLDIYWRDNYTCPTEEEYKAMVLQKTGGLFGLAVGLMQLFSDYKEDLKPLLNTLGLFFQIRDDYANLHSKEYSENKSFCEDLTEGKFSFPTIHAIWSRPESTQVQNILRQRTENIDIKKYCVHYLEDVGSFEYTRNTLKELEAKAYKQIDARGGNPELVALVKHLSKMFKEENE
Briefly: Inhibition of recombinant GGDPS (unknown origin) using FPP and [14C] IPP as substrate preincubated for 10 mins followed by substrate addition measured after 30 mins by liquid scintillation counting method. The essentials: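 In the enzyme assay, each compound was tested in duplicate at multiple concentrations, with three independent experiments. IC50 values were derived from concentration-response curve analysis.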

Test [2] has as its target T2, Geranylgeranyl pyrophosphate synthase (Homo sapiens) (UniProt O95749).
T2 sequence (whole entry): T1 sequence (O95749 whole entry)
As to the kind of experiment: Inhibition of GGDPS in human RPMI-8226 cells assessed as lowest effective concentration required to show unmodified Rap1a band after 48 hrs by immunoblot analysis. In kind it is cell-based. The essentials: (§1)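 LEC is the lowest concentration giving both a visible unmodified Rap1a band and a statistically significant rise in lambda light chain (ELISA, two-tailed t-test, p<0.05). RPMI-8226 cells were treated for 48 h. The Rap1a antibody detects only unmodified Rap1a, with β-tubulin as loading control. Lysates were made in RIPA buffer and normalised by BCA.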
A general note: In western blotting, separated proteins are transferred to a membrane and probed.

Test [3] concerns the target T2, Geranylgeranyl pyrophosphate synthase (Homo sapiens). As to the kind of experiment: Inhibition of GGDPS in human RPMI-8226 cells assessed as disruption of farnesylation at 0.1 to 1 uM measured after 48 hrs by immunoblot analysis. In kind it is cell-based. The conditions noted are these: dose 0.1-1 µM. The method in brief: (§2)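 H-Ras farnesylation was checked by immunoblot after RPMI-8226 cells (ATCC) were exposed to compound for 48 h, with lovastatin 10 μM as positive control. Whole-cell RIPA lysates with protease/phosphatase inhibitors were protein-normalised by BCA, run on SDS-PAGE and transferred to PVDF. Blots were probed for H-Ras with β-tubulin as loading control and detected with HRP secondary/ECL. Gels are representative of three independent studies.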

For a further test, the system named is RPMI-8226. Briefly: Cytotoxicity against human RPMI-8226 cells assessed as decrease in cell viability at 10 to 100 uM measured after 48 hrs by MTT assay. The test is classed as functional, cell-based. To be noted: dose 10-100 µM. The essentials:
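RPMI-8226 myeloma cells seeded at 2.5 × 10^4 cells per 100 μL well and exposed to compound for 48 h, then MTT read-out. Absorbance of solvent-only control cells set as 100% MTT activity. Data expressed as percentage of control, mean ± SD, n=4.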

For test [4], the target named is T2, Geranylgeranyl pyrophosphate synthase (Homo sapiens). As to the kind of experiment: Inhibition of GGDPS in human RPMI-8226 cells assessed as lowest effective concentration required to show unmodified Rap1a band up to 100 uM after 48 hrs by immunoblot analysis. To be noted: dose microM <=100, time 48.0 hrs. The test is classed as cell-based. The essentials:
as §1

Test [5] has the same target. Briefly: Inhibition of GGDPS in human RPMI-8226 cells assessed as disruption of farnesylation at 0.05 to 0.5 uM measured after 48 hrs by immunoblot analysis. To be noted: dose 0.05-0.5 µM. In kind it is cell-based. The essentials: as §2
Test [6] shares this target. As to the kind of experiment: Inhibition of GGDPS in human RPMI-8226 cells assessed as increase in intracellular lambda chain level after 48 hrs by ELISA. The test is classed as cell-based. The method in brief: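 Intracellular lambda light chain was quantified by ELISA in the same 48 h RPMI-8226 lysates prepared for immunoblotting, with lovastatin 10 μM as positive control. Values are percentage of untreated control, mean ± SD, n=3. Two-tailed t-test against untreated cells, significance at p<0.05.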
On the technique in general: In an ELISA, binding on a coated surface is turned into a signal by an enzyme label.

pIC50: −log10 of the molar value. The source made the active and inactive calls. The rule behind the calls is not given here.

Consider `CC(C)=CCC/C(C)=C/Cn1cc(CC(C)(P(=O)(O)O)P(=O)(O)O)nn1`, for which the pIC50 (commonly the IC50 on a negative log10 scale, so that one unit is a factor of ten) in test [1] was 5.89. Also, the LED in test [2] came out at 0.1 µM.

For `CC(C)=CCC/C(C)=C/Cn1cc(C2CC2(P(=O)(O)O)P(=O)(O)O)nn1` (stereo not given), in test [1], the pIC50 was 5.80. Moreover, the LED in test [2] turned out to be 0.5 µM. Also, in test [3], the inhibition entry was “inactive”. Further, the outcome in the test on RPMI-8226 was Active.

Regarding `C=C(Cc1cn(C/C=C(\C)CCC=C(C)C)nn1)P(=O)(O)O`, the pIC50 in test [1] was under 4.00. Moreover, the inhibition entry in test [4] is “inactive”. Also, the result in the test with RPMI-8226 was inactive.

Take `CC(C)=CCC/C(C)=C/Cn1cc(CC(CN)(P(=O)(O)O)P(=O)(O)O)nn1`: in test [1], the pIC50 is 5.70. For the same molecule, the LED in test [2] was found to be 0.5 µM. The outcome in the test on RPMI-8226 was Active.

Regarding `CC(C)=CCC/C(C)=C/Cn1cc(C=C(P(=O)(O)O)P(=O)(O)O)nn1`, in test [1], the pIC50 was 5.57. Moreover, the LED in test [2] amounted to 0.25 µM. In addition, in test [3], the inhibition result is “inactive”. Moreover, in the test with RPMI-8226, the outcome was Active.

With `CC(C)=CCC/C(C)=C/Cn1cc(CC(O)(P(=O)(O)O)P(=O)(O)O)nn1`, the LED in test [2] was determined as 0.1 µM. Moreover, the inhibition entry in test [5] is “inactive”. Besides, the result in the test with RPMI-8226 was Active.

Consider `CC(C)=CCC/C(C)=C/Cn1cc(CC(P(=O)(O)O)P(=O)(O)O)nn1`, for which the LED in test [2] was found to be 0.5 µM.

For the molecule `CCC(Cc1cn(C/C=C(\C)CCC=C(C)C)nn1)(P(=O)(O)O)P(=O)(O)O`, the pIC50 in test [1] was 5.23. Besides, in test [2], the LED is 2.5 µM.

Consider `CC(C)=CCC/C(C)=C/Cn1cc(CCP(=O)(O)O)nn1`, for which the pIC50 in test [1] is under 4.00. Besides, the inhibition result in test [4] was “inactive”. In the test with RPMI-8226, the outcome was inactive.

For `CC(C)=CCC/C(C)=C/Cn1cc(CC(F)(P(=O)(O)O)P(=O)(O)O)nn1`, in test [1], the pIC50 was 5.52. Further, in test [2], the LED amounted to 0.25 µM. Besides, the inhibition result in test [6] was “Active”. Further, in test [3], the inhibition result is “inactive”. Further, the result with RPMI-8226 was Active.
